Test results from ChEMBL document CHEMBL4219109, “Design, synthesis and biological evaluation of novel hydroxamic acid based histone deacetylase 6 selective inhibitors bearing phenylpyrazol scaffold as surface recognition motif” (Bioorg Med Chem, 2018).

Key:
Histone deacetylase 1 = Histone deacetylase 1 (Homo sapiens, UniProt Q13547); test: Inhibition of full length recombinant human C-terminal FLAG/His-tagged HDAC1 expressed in baculovirus infected sf9 cells using Boc-Lys-(Ac)-AMC as substrate preincubated for 15 mins followed by substrate addition measured after 60 mins by fluorescence assay
[1] = molecular target: T1, Protein deacetylase HDAC6 (Homo sapiens, UniProt Q9UBN7); test: Inhibition of full length recombinant human N-terminal GST-tagged HDAC6 expressed in baculovirus infected sf9 cells using Boc-Lys-(Ac)-AMC as substrate preincubated for 15 mins followed by substrate addition measured after 60 mins by fluorescence assay
T1 sequence (Q9UBN7 whole entry): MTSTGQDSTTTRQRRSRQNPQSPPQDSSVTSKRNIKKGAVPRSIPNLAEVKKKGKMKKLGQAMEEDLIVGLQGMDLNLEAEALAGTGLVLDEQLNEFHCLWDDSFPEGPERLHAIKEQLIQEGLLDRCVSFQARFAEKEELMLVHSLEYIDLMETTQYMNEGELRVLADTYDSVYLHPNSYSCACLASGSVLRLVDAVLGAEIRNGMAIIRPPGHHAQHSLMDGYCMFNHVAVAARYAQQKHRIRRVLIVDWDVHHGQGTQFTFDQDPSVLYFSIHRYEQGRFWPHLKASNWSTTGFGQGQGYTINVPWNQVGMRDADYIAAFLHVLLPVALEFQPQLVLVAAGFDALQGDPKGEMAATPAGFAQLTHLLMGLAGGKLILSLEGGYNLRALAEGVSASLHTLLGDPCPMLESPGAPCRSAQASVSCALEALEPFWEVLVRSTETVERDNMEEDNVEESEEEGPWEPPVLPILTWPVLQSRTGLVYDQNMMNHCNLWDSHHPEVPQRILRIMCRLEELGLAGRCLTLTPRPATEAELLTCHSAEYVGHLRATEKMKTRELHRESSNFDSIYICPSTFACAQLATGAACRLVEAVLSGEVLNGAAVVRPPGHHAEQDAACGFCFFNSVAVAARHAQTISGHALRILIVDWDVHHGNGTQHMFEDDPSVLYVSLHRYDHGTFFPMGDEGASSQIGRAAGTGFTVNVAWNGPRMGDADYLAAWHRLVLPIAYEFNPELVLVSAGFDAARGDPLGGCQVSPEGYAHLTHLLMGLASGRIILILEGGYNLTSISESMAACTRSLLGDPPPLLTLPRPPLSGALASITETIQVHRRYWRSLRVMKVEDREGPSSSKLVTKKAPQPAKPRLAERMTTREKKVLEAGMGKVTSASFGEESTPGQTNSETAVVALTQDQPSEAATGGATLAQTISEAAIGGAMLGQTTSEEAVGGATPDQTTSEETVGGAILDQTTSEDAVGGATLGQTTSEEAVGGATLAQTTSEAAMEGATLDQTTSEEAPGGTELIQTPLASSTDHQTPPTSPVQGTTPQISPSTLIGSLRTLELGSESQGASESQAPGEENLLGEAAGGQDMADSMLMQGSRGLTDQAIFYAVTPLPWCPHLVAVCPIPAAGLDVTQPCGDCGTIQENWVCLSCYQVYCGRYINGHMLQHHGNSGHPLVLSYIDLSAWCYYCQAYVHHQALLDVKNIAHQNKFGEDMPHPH

Histone deacetylase = test: Inhibition of HDAC in human HeLa nuclear extract using Boc-Lys-(Ac)-AMC as substrate preincubated for 15 mins followed by substrate addition measured after 60 mins by fluorescence assay; type: protein assay
HepG2 = test: Antiproliferative activity against human HepG2 cells after 96 hrs by MTT assay; type: functional
Outline: (§1)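 Cells from Shanghai Cell Bank; A549 grown in high-glucose DMEM and HepG2 in MEM, both with 10% FBS plus penicillin/streptomycin, at 37°C in 5% CO₂. Seeded at 1.5-3.5×10⁴ cells/well for 24 h, then given graded compound concentrations for 96 h. MTT solution (2 mg/mL) added for 4 h, formazan dissolved in DMSO, A570 read. Growth expressed as treated/untreated cell number ratio.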

Histone deacetylase 2 = Histone deacetylase 2 (Homo sapiens, UniProt Q92769); test: (§2) Inhibition of full length recombinant human C-terminal His-tagged HDAC2 expressed in baculovirus infected sf9 cells using Boc-Lys-(Ac)-AMC as substrate preincubated for 15 mins followed by substrate addition measured after 60 mins by fluorescence assay
[2] = molecular target: Histone deacetylase 3/Nuclear receptor corepressor 2 (HDAC3/NCoR2) (Homo sapiens, UniProt O15379); test: as §2, with “HDAC3/N-terminal GST-tagged NCOR2 (395 to 489 residues)” for “HDAC2”
A549 = test: Antiproliferative activity against human A549 cells after 96 hrs by MTT assay; type: functional; outline: as §1
Histone deacetylase 8 = molecular target: T2, Histone deacetylase 8 (Homo sapiens, UniProt Q9BY41); test: Inhibition of full length recombinant human C-terminal His-tagged HDAC8 expressed in baculovirus infected sf9 cells using Boc-Lys-(TFA)-AMC as substrate preincubated for 15 mins followed by substrate addition measured after 60 mins by fluorescence assay
T2 sequence (Q9BY41 whole entry): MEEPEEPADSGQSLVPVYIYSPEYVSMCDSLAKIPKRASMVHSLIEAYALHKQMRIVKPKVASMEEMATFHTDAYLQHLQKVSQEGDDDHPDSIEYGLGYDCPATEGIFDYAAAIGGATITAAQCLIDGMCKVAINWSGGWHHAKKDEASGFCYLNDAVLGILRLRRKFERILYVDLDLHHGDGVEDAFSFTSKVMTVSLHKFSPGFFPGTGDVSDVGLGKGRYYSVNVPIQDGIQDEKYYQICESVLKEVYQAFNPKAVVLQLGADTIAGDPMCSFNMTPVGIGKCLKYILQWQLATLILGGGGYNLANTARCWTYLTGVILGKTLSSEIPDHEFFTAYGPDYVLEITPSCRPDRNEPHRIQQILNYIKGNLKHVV

Chain of Histone deacetylase 1 (Q13547 whole entry): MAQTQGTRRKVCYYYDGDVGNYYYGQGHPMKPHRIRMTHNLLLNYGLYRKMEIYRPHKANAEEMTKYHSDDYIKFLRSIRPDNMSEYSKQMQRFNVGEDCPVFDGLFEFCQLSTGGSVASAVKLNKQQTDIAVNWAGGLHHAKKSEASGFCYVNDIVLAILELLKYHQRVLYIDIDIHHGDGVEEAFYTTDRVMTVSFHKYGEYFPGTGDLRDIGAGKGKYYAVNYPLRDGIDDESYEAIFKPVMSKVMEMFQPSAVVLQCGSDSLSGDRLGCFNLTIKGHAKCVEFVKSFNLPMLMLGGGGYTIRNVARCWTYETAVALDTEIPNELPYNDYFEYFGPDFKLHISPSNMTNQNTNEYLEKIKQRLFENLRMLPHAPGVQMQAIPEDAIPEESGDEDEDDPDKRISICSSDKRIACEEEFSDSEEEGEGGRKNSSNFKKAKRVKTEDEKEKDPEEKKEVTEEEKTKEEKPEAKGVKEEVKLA
Chain of Histone deacetylase 2 (Q92769 whole entry, the tested form may be a part): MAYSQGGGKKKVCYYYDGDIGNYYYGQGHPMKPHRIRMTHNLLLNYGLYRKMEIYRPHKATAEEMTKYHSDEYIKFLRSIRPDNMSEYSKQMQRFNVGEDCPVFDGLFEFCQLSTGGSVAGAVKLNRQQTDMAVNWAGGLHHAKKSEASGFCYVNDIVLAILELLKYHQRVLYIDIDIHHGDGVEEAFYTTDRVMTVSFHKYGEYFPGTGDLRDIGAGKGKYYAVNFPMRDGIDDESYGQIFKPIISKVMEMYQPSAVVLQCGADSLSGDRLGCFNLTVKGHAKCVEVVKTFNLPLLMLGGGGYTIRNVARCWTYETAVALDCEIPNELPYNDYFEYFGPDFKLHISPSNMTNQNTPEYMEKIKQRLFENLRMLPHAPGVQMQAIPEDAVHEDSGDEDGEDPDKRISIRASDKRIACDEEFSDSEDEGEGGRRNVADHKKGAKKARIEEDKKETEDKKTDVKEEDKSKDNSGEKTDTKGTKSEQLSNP
Chain of Histone deacetylase 3/Nuclear receptor corepressor 2 (HDAC3/NCoR2) (O15379 whole entry, the tested form may be a part): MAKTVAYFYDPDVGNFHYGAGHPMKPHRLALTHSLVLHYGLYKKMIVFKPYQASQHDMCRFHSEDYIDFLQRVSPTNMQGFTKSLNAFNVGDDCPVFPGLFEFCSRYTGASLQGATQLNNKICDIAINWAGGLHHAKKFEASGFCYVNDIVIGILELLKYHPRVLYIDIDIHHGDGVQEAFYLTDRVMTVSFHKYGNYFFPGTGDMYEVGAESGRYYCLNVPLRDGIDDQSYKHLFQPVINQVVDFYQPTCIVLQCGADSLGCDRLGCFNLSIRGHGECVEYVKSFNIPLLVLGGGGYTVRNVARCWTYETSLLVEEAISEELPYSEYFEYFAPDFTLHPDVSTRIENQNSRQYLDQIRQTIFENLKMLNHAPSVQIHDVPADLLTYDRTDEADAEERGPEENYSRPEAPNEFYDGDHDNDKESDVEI
Chain of Histone deacetylase 3/Nuclear receptor corepressor 2 (HDAC3/NCoR2) (Q9Y618 whole entry, further chain, the tested form may be a part): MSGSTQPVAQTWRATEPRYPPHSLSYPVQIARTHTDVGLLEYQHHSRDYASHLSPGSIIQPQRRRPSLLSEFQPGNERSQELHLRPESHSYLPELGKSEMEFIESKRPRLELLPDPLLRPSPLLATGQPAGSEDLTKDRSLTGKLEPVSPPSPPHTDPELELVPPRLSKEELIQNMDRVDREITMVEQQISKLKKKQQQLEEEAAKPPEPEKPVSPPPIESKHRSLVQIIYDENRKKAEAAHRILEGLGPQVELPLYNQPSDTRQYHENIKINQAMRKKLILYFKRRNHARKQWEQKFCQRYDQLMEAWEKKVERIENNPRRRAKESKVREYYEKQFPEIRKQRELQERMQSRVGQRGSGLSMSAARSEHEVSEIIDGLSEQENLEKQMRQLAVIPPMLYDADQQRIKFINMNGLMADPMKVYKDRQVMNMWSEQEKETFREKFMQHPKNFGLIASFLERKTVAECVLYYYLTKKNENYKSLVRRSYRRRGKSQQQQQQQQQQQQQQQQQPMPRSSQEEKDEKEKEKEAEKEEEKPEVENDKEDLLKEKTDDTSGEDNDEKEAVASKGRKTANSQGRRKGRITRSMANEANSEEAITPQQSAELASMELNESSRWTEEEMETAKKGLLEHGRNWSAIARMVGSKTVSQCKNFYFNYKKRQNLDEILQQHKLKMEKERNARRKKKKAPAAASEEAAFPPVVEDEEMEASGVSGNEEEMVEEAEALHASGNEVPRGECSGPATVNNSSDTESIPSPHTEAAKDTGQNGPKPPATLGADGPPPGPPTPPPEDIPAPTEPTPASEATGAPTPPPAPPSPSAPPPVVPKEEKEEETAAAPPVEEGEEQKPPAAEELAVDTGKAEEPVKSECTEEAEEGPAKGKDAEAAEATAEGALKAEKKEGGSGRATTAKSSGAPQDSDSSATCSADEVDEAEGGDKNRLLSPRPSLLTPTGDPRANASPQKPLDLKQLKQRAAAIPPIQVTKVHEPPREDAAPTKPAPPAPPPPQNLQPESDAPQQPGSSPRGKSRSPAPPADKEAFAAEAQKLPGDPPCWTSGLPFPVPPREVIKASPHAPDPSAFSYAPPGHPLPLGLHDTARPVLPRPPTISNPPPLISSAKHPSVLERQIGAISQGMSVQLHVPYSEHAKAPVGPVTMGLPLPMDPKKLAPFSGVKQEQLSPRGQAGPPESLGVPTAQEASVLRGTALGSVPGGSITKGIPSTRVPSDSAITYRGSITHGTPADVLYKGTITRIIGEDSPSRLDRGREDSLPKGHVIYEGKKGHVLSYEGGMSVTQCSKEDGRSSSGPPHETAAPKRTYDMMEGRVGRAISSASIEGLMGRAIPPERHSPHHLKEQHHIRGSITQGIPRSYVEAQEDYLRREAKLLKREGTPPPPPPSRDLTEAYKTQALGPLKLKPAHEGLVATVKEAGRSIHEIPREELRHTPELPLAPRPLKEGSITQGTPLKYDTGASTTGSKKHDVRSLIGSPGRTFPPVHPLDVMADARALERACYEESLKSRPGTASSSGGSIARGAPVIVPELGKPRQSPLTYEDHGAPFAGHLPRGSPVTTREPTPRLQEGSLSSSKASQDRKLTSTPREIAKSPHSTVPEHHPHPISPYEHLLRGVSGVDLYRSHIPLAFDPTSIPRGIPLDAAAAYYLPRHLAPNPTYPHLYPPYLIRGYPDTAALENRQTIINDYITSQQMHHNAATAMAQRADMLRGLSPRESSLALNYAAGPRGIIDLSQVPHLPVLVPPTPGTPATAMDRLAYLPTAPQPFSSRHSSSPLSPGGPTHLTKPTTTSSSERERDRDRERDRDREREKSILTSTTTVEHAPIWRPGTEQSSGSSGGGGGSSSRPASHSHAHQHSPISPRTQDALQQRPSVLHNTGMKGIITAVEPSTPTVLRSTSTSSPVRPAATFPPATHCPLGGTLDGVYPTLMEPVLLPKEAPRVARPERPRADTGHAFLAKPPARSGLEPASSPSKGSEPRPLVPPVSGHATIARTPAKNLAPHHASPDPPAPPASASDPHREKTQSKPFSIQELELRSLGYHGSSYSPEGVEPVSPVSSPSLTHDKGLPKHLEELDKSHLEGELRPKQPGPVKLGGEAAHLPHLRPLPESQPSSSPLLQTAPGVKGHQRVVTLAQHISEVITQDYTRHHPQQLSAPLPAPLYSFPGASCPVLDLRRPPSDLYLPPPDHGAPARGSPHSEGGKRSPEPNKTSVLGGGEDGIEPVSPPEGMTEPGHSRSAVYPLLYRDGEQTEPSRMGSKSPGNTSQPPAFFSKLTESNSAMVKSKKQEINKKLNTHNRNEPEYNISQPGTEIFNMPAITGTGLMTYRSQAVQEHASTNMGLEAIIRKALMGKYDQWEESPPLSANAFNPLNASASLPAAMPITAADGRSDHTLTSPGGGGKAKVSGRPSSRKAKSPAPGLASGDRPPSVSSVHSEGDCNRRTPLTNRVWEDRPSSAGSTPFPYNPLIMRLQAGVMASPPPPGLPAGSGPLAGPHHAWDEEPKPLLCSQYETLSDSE

Structure (SMILES)	IC50 (Histone deacetylase 1)	IC50 [1]	IC50 (Histone deacetylase)	GI50 (HepG2; Homo sapiens, HepG2, 96 h)	IC50 (Histone deacetylase 2)	IC50 [2]	GI50 (A549; Homo sapiens, A549, 96 h)	IC50 (Histone deacetylase 8)	GI50 (HepG2)	GI50 (A549)
CCCc1cc(-c2ccc(F)cc2)n(Cc2ccc(C(=O)NO)cc2)n1	> 5000 nM	167 nM	3827 nM	6660 nM	2880 nM	1940 nM	16000 nM	> 5000 nM		
CCc1cc(-c2ccc(F)cc2)n(Cc2ccc(C(=O)NO)cc2)n1	3610 nM	69 nM	1792 nM	7760 nM	1500 nM	1840 nM	16700 nM	> 5000 nM		
O=C(CCCNC(=O)c1cc(-c2ccc(F)cc2)[nH]n1)NO	3740 nM	1060 nM	2603 nM	88000 nM	1830 nM	1430 nM	> 100000 nM	> 5000 nM		
O=C(NO)c1ccc(Cn2nc(-c3ccc(F)cc3)cc2Cc2ccccc2)cc1	1880 nM	326 nM	1028 nM		763 nM	619 nM		> 5000 nM		
O=C(CCNC(=O)c1cc(-c2ccc(F)cc2)[nH]n1)NO	> 5000 nM	> 5000 nM	> 5000 nM	76000 nM	> 5000 nM	> 5000 nM	46900 nM	> 5000 nM		
O=C(CCCCNC(=O)c1cc(-c2ccc(F)cc2)[nH]n1)NO	1040 nM	275 nM	644 nM	> 100000 nM	883 nM	671 nM	> 100000 nM	> 5000 nM		
Cc1ccc(-c2cc(C(F)(F)F)nn2CCc2ccc(C(=O)NO)cc2)cc1	1070 nM	540 nM	1460 nM	24000 nM	635 nM	816 nM	29300 nM	> 5000 nM		
Cc1ccc(-c2cc(C(F)(F)F)nn2Cc2ccc(C(=O)NO)cc2)cc1	925 nM	27 nM	231 nM	7500 nM	1220 nM	128 nM	10600 nM	> 5000 nM		
Cc1ccc(-c2cc(C)nn2Cc2ccc(C(=O)NO)cc2)cc1	694 nM	29 nM	22 nM	13300 nM	76 nM	53 nM	12400 nM	> 5000 nM		
Cc1ccc(-c2cc(C(F)(F)F)nn2-c2ccc(C(=O)NO)cc2)cc1	836 nM	359 nM	1139 nM	> 100000 nM	919 nM	736 nM	> 100000 nM	> 5000 nM		
O=C(NO)c1ccc(Cn2nc(Cc3ccccc3)cc2-c2ccc(F)cc2)cc1	> 5000 nM	420 nM	> 5000 nM		> 5000 nM	> 5000 nM		> 5000 nM		
Cc1ccc(-c2cc(C(F)(F)F)nn2-c2ccc(S(N)(=O)=O)cc2)cc1 [CELECOXIB]	1190 nM	643 nM	1637 nM							
O=C(CCCCCCC(=O)Nc1ccccc1)NO [VORINOSTAT]									22000 nM	5020 nM

More lines, now with the values ahead:

IC50 (Histone deacetylase 1)	IC50 [1]	IC50 (Histone deacetylase)	GI50 (HepG2; Homo sapiens, HepG2, 96 h)	IC50 (Histone deacetylase 2)	IC50 [2]	GI50 (A549; Homo sapiens, A549, 96 h)	IC50 (Histone deacetylase 8)	GI50 (HepG2)	GI50 (A549)	Structure (SMILES)
487 nM	35 nM	165 nM	16700 nM	391 nM	228 nM	19200 nM	> 5000 nM			CCc1cc(-c2ccc(F)cc2)nn1Cc1ccc(C(=O)NO)cc1
480 nM	8 nM	40 nM	30000 nM	114 nM	69 nM	11400 nM	> 5000 nM			Cc1cc(-c2ccc(F)cc2)nn1Cc1ccc(C(=O)NO)cc1
110 nM	16 nM	33 nM	8580 nM	47 nM	21 nM	15500 nM	> 5000 nM			Cc1ccc(-c2cc(C(F)(F)F)n(Cc3ccc(C(=O)NO)cc3)n2)cc1
79 nM	22 nM	43 nM	23200 nM	40 nM	35 nM	1980 nM	2950 nM			O=C(CCCCCCNC(=O)c1cc(-c2ccc(F)cc2)[nH]n1)NO
430 nM	36 nM	16 nM	16500 nM	135 nM	92 nM	23200 nM	> 5000 nM			Cc1cc(-c2ccc3c(c2)OCO3)n(Cc2ccc(C(=O)NO)cc2)n1
38 nM	1 nM	22 nM	38100 nM	17 nM	9 nM	20200 nM	> 5000 nM			O=C(NO)c1ccc(CNC(=O)c2cc(-c3ccc(F)cc3)[nH]n2)cc1
66 nM	29 nM	58 nM	47600 nM	42 nM	36 nM	7090 nM	3710 nM			O=C(CCCCCNC(=O)c1cc(-c2ccc(F)cc2)[nH]n1)NO
541 nM	107 nM	476 nM	16800 nM	362 nM	290 nM	15200 nM	> 5000 nM			CCCc1cc(-c2ccc(F)cc2)nn1Cc1ccc(C(=O)NO)cc1
24 nM	5 nM	8 nM	20800 nM	40 nM	36 nM	28100 nM	> 5000 nM			Cc1cc(-c2ccc3c(c2)OCO3)nn1Cc1ccc(C(=O)NO)cc1
352 nM	78 nM	121 nM	27600 nM	549 nM	80 nM	> 100000 nM	> 5000 nM			Cc1ccc(-c2cc(C(F)(F)F)n(CCc3ccc(C(=O)NO)cc3)n2)cc1
133 nM	7 nM	13 nM	21200 nM	41 nM	26 nM	11200 nM	> 5000 nM			Cc1ccc(-c2cc(C)n(Cc3ccc(C(=O)NO)cc3)n2)cc1
